In ChEMBL document CHEMBL5046239, “Development of novel phenoxyalkylpiperidines as high-affinity Sigma-1 (σ1) receptor ligands with potent anti-amnesic effect” (Eur J Med Chem, 2022):
The source made the active and inactive calls. No cut-off for these calls is given here.

How the values were obtained:
[1] = target: T1, Sigma intracellular receptor 2 (Rattus norvegicus, UniProt Q5U3Y7); test: Displacement of [3H]DTG from sigma 2 receptor in Wistar Han rat liver membranes measured after 120 mins by scintillation counting method; type: cell membranes, Membrane
T1 sequence (Q5U3Y7 whole entry): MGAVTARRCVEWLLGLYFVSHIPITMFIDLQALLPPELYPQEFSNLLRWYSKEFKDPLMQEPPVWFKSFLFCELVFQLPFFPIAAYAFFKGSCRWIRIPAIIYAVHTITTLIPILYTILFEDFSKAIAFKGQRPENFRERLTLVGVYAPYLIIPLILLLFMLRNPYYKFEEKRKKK

[2] = target: Sigma non-opioid intracellular receptor 1 (Cavia porcellus, UniProt Q60492); test: Displacement of [3H](+)-pentazocine from sigma 1 receptor in guinea pig brain membranes measured after 120 mins by scintillation counting method; type: cell membranes, Membrane
Sequence of Sigma non-opioid intracellular receptor 1 (Q60492 whole entry): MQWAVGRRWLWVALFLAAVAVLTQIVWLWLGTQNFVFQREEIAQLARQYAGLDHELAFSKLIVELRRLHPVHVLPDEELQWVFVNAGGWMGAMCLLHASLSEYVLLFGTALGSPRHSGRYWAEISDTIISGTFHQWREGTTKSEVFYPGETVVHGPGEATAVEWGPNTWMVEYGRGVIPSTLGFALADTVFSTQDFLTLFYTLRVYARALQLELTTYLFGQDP

C6 = test: Cytotoxicity against rat C6 cells assessed as cell viability measured after 48 hrs by MTT assay; type: functional, cell-based; settings: C6, 48 h
Mus musculus [3] = test: Cognitive enhancing effect in dizocilpine induced amnesia Swiss mouse model assessed as reduction in memory impairment at 0.03 to 0.3 mg/kg, ip pretreated for 10 mins followed by dizocilpine addition measured after 20 mins by Y-maze test; type: functional, organism-based; settings: dose 0.03-0.3 mg/kg, time 30.0 min
Summary of the method: (§1)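 Male Swiss OF-1 mice, 7–9 weeks old, n = 12–16 per group. Test drug given ip in saline 10 min before dizocilpine (0.15 mg/kg ip), which was given 20 min before the Y-maze session or passive avoidance training. NE-100 (1 mg/kg ip) was given at the same time as the test drug where used. Read-outs were Y-maze alternation and step-through latency at 24 h retention. Statistics were ANOVA with Dunnett's test, or Dunn's test for latency.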

HepG2 = test: Cytotoxicity against human HepG2 cells assessed as cell viability measured after 48 hrs by MTT assay; type: functional, cell-based; settings: HepG2, 48 h
Summary of the method: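 HepG2 cells grown in MEM with 10% FBS, glutamine, pen-strep and NEAA at 37 °C, 5% CO2. Seeded at 25,000 cells/well and dosed the next day at 1–100 μM for 48 h. Solvent controls (EtOH, DMSO) included. MTT 0.5 mg/mL for 3–4 h, formazan dissolved in DMSO/EtOH, absorbance read at 570/630 nm.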

SH-SY5Y = test: Cytotoxicity against human SH-SY5Y cells assessed as cell viability measured after 48 hrs by MTT assay; type: functional, cell-based
Summary of the method: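 SH-SY5Y cells grown in MEM/Ham's F12 (1:1) with 10% FBS, glutamine and pen-strep at 37 °C, 5% CO2. Seeded at 25,000 cells/well and dosed the next day at 1–100 μM for 48 h. Solvent controls included. MTT 0.5 mg/mL for 3–4 h, formazan dissolved in DMSO/EtOH, absorbance read at 570/630 nm.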

Mus musculus [4] = test: Cognitive enhancing effect in dizocilpine induced amnesia Swiss mouse model assessed as reduction in memory impairment at 0.03 to 0.3 mg/kg, ip pretreated for 10 mins followed by dizocilpine addition in presence of NE-100 measured after 20 mins by Y-maze test; type: functional, organism-based; settings: dose 0.03-0.3 mg/kg, time 30.0 min; summary of the method: as §1
MCF7 = test: Cytotoxicity against human MCF7 cells assessed as cell viability measured after 48 hrs by MTT assay; type: functional, cell-based; settings: MCF7, 48 h
Summary of the method: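 MCF7 cells grown in DMEM with 10% FBS, glutamine and pen-strep at 37 °C, 5% CO2. Seeded at 25,000 cells/well and dosed the next day at 1–100 μM for 48 h. Solvent controls included. MTT 0.5 mg/mL for 3–4 h, formazan dissolved in DMSO/EtOH, absorbance read at 570/630 nm.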

Mus musculus [5] = test: Cognitive enhancing effect in dizocilpine induced amnesia Swiss mouse model assessed as increase in latency time at 0.03 to 0.3 mg/kg, ip pretreated for 10 mins followed by dizocilpine addition in presence of NE-100 measured after 20 mins by step-through passive avoidance test; type: functional, organism-based; settings: dose 0.03-0.3 mg/kg, time 30.0 min; summary of the method: as §1
Mus musculus [6] = test: Cognitive enhancing effect in dizocilpine induced amnesia Swiss mouse model assessed as increase in latency time at 0.03 to 0.3 mg/kg, ip pretreated for 10 mins followed by dizocilpine addition measured after 20 mins by step-through passive avoidance test; type: functional, organism-based; settings: dose 0.03-0.3 mg/kg, time 30.0 min; summary of the method: as §1
Mus musculus [7] = test: Cognitive enhancing effect in dizocilpine induced amnesia Swiss mouse model assessed as increase in latency time at 1 to 10 mg/kg, ip pretreated for 10 mins followed by dizocilpine addition measured after 20 mins by step-through passive avoidance test; type: functional, organism-based; settings: dose 1-10 mg/kg, time 30.0 min; summary of the method: as §1
Mus musculus [8] = test: Cognitive enhancing effect in dizocilpine induced amnesia Swiss mouse model assessed as reduction in memory impairment at 1 to 10 mg/kg, ip pretreated for 10 mins followed by dizocilpine addition in presence of NE-100 measured after 20 mins by Y-maze test; type: functional, organism-based; settings: dose 1-10 mg/kg, time 30.0 min; summary of the method: as §1
Mus musculus [9] = test: Cognitive enhancing effect in dizocilpine induced amnesia Swiss mouse model assessed as increase in latency time at 1 to 10 mg/kg, ip pretreated for 10 mins followed by dizocilpine addition in presence of NE-100 measured after 20 mins by step-through passive avoidance test; type: functional, organism-based; settings: dose 1-10 mg/kg, time 30.0 min; summary of the method: as §1
Mus musculus [10] = test: Cognitive enhancing effect in dizocilpine induced amnesia Swiss mouse model assessed as reduction in memory impairment at 1 to 10 mg/kg, ip pretreated for 10 mins followed by dizocilpine addition measured after 20 mins by Y-maze test; type: functional, organism-based; settings: dose 1-10 mg/kg, time 30.0 min; summary of the method: as §1

SMILES | Ki [1] [nM] | Ki [2] [nM] | EC50 (C6) [nM] | also measured
COc1ccc(OCCCN2[C@H](C)CCC[C@@H]2C)cc1 | 52.5 | 23.5 | – | –
COc1ccc(OC[C@H](C)N2CCC(C)CC2)cc1 | 723 | 1.49 | – | –
C[C@@H]1CCC[C@H](C)N1CCCOc1ccc(Cl)cc1 | 17.2 | 4.43 | – | –
CC1CCN([C@@H](C)COc2ccc(Cl)cc2)CC1 | 186 | 0.34 | – | –
C[C@@H]1CCCCN1CCOc1ccc(Cl)cc1 | 77.8 | 20.6 | – | –
C[C@@H]1CCC[C@H](C)N1CCOc1ccc(Cl)cc1 | 116 | 59.4 | – | –
COc1ccc(OCCN2[C@H](C)CCC[C@@H]2C)cc1 | 636 | 379 | – | –
COc1ccc(OCCN2C(C)(C)CCCC2(C)C)cc1 | 809 | > 5000 | > 100000 | –
COc1ccc(OCCN2CCCC[C@H]2C)cc1 | 300 | 35.9 | – | –
COc1ccc(OCCN2CCCC[C@@H]2C)cc1 | 175 | 43.4 | – | –
C[C@H]1CCCCN1CCOc1ccc(Cl)cc1 | 69.8 | 16.6 | – | –
CC1CCN(CCOc2ccc(Cl)cc2)CC1 | 239 | – | > 100000 | Activity (Mus musculus [3]): Active; EC50 (HepG2): > 100000 nM; EC50 (SH-SY5Y): > 100000 nM; Activity (Mus musculus [4]): inactive; EC50 (MCF7): > 100000 nM; Activity (Mus musculus [5]): inactive; Activity (Mus musculus [6]): Active
COc1ccc(OC[C@@H](C)N2CCC(C)CC2)cc1 | 187 | 1.16 | > 100000 | –
CC1CCN([C@H](C)COc2ccc(Cl)cc2)CC1 | 52.3 | 1.18 | > 100000 | –
COc1ccc(OCCN2CCC(C)CC2)cc1 | 170 | 0.89 | > 100000 | Activity (Mus musculus [7]): Active; EC50 (HepG2): > 100000 nM; EC50 (SH-SY5Y): > 100000 nM; EC50 (MCF7): > 100000 nM; Activity (Mus musculus [8]): inactive; Activity (Mus musculus [9]): inactive; Activity (Mus musculus [10]): Active
CC1(C)CCCC(C)(C)N1CCOc1ccc(Cl)cc1 | 411 | > 5000 | > 100000 | –
